Measured values taken from ChEMBL document CHEMBL1781924, “Inhibitors of the NF-kappaB activation pathway from Cryptocarya rugulosa” (J Nat Prod, 2009).
Activity calls are given as the source filed them. No cut-off for these calls is given here.

Columns and labels:
K562 [1] = assay: Cytotoxicity against human K562 cells; type: functional, cell-based
OCI-Ly3 [2] = assay: Induction of IkappaB in human OCI-LY3 cells assessed as fold increase in luciferase reporter gene after 10 hrs; type: functional, cell-based; conditions: TDE = time-dependent effect
OCI-Ly3 [3] = assay: Induction of IkappaB in human OCI-LY3 cells assessed as fold increase in luciferase reporter gene; type: functional, cell-based
OCI-Ly3 [4] = assay: Induction of IkappaB in human OCI-LY3 cells assessed as fold increase in luciferase reporter gene at 16 uM; type: functional, cell-based
K562 [5] = assay: Cytotoxicity against doxorubicin-resistant human K562 cells; type: functional, cell-based
KB = assay: Cytotoxicity against human KB cells; type: functional, cell-based
[6] = molecular target: T1, Inhibitor of nuclear factor kappa-B kinase subunit beta (Homo sapiens) (UniProt O14920); assay: Inhibition of IKK-beta in human OCI-LY19 cells assessed as decrease in renilla values at 10 ug/ml after 10 hrs by IkB-photinus/Renilla assay; type: cell-based
T1 sequence (whole entry): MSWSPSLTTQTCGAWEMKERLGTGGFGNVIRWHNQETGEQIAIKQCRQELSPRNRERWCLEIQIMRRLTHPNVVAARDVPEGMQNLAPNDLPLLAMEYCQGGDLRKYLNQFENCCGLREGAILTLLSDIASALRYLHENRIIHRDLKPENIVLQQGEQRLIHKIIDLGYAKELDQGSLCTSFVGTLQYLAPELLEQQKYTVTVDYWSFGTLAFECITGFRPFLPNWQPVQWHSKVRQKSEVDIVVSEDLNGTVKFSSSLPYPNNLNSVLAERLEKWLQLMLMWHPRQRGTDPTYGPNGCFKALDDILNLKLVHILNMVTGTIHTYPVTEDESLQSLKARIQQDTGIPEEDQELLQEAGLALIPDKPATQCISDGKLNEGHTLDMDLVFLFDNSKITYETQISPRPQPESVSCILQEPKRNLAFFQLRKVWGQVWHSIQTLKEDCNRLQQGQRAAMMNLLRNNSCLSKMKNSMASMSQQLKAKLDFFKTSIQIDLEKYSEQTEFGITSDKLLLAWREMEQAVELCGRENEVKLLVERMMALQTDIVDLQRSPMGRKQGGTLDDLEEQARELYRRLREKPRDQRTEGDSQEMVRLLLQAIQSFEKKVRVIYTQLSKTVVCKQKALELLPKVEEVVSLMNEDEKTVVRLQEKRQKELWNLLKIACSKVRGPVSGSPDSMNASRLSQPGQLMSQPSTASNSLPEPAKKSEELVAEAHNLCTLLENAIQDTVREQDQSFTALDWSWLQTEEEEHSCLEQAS
Method in brief: (§1)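 OCI-Ly3, OCI-Ly10 and OCI-Ly19 cells stably coexpressing an IκB-Photinus fusion reporter and unmodified Renilla luciferase, in phenol red-free IMDM with 20% heparinized human plasma. Cells were exposed to compound at 37 °C, 5% CO2 for 2.5, 5 or 10 h, then pelleted, lysed and given dual luciferase substrates. Photinus/Renilla ratio and Renilla alone were normalized to the untreated control mean.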

OCI-Ly3 [7] = assay: Induction of IkappaB in human OCI-LY3 cells assessed as fold increase in luciferase reporter gene at 11 uM; type: functional, cell-based
[8] = molecular target: T1, Inhibitor of nuclear factor kappa-B kinase subunit beta (Homo sapiens); assay: Inhibition of IKK-beta in human OCI-LY19 cells assessed as decrease in renilla values at 10 ug/ml after 2.5 to 10 hrs by IkB-photinus/Renilla assay; type: cell-based; method in brief: as §1
[9] = molecular target: T1, Inhibitor of nuclear factor kappa-B kinase subunit beta (Homo sapiens); assay: Inhibition of IKK-beta in human OCI-LY3 cells assessed as decrease in renilla values at 2.5 to 5 ug/ml after 10 hrs by IkB-photinus/Renilla assay; type: cell-based; conditions: 5 to 10 ug/ml, in the assay text read “at 5 to 10 ug/ml” for “at 2.5 to 5 ug/ml”; method in brief: as §1
[10] = molecular target: T1, Inhibitor of nuclear factor kappa-B kinase subunit beta (Homo sapiens); assay: Inhibition of IKK-beta in human OCI-LY10 cells assessed as decrease in renilla values at 2.5 to 10 ug/ml after 10 hrs by IkB-photinus/Renilla assay; type: cell-based; method in brief: as §1

inhibition [6] | inhibition [8] | inhibition [9] | inhibition [10] | Structure (SMILES) | IC50 (K562 [1]) | Activity (OCI-Ly3 [2]) | Activity (OCI-Ly3 [3]) | Activity (OCI-Ly3 [4]) | IC50 (K562 [5]) | IC50 (KB) | Activity (OCI-Ly3 [7])
 |  |  |  | O=C1C[C@@H]2/C(=C(O)\C=C\c3ccccc3)C(=O)C=C[C@@H]2O1 [CRYPTOCARYONE] | 1800 nM | tde | Dose-dependent effect | Active | 1800 nM | 1800 nM | 
inactive | Active | Active | Active | O=C(/C=C/C[C@@H]1CC=CC(=O)O1)CCc1ccccc1 |  | tde | Dose-dependent effect |  |  |  | Active
